Tests used:
K562 = assay: Growth inhibition of human K562 cells expressing p210Bcr/Abl after 96 hrs by trypan blue exclusion assay; assay type: functional, cell-based; conditions: K562, 96 h
How it was run: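 K562 cells were kept in RPMI with 10% FBS and penicillin–streptomycin at 37 °C under 5% CO2. Cells were seeded at 1 × 10^5 cells/mL with a range of compound concentrations, using DMSO as the negative control. After 96 h, viability was counted by Trypan blue exclusion and expressed as percent of DMSO control to derive GI50.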

DU-145 = assay: Growth inhibition of human DU145 cells after 96 hrs by trypan blue exclusion assay; assay type: functional; conditions: DU-145, 96 h

COc1cc(OC)c(/C=C(/Sc2ccc(C)cc2)C(=O)c2ccc(Br)cc2)c(OC)c1
GI50 (K562): 50 µM | GI50 (DU-145): > 100 µM

COc1cc(OC)c(/C=C(\C(=O)c2ccc(Cl)cc2)S(=O)(=O)Cc2ccc(F)cc2)c(OC)c1
GI50 (K562): 1 µM | GI50 (DU-145): 25 µM

O=C(/C(=C\c1ccc(O)c([N+](=O)[O-])c1)Sc1ccccc1Br)c1ccc(Br)cc1
GI50 (K562): 10 µM | GI50 (DU-145): 10 µM

O=C(/C(=C\c1ccc(F)cc1Cl)Sc1ccc(Br)cc1)c1ccc(Br)cc1
GI50 (K562): 1 µM | GI50 (DU-145): 1 µM

COc1ccc(C(=O)/C(=C\c2ccc(O)c([N+](=O)[O-])c2)SCc2ccc(Br)cc2)cc1
GI50 (K562): 10 µM | GI50 (DU-145): 10 µM

Cc1ccc(/C=C(/SCc2ccc(F)cc2)C(=O)c2ccc(Cl)cc2)s1
GI50 (K562): > 100 µM | GI50 (DU-145): > 100 µM

Cc1ccc(S/C(=C/c2c(O)cc(O)cc2O)C(=O)c2ccc(Br)cc2)cc1
GI50 (K562): 50 µM | GI50 (DU-145): > 100 µM

N#Cc1ccc(C(=O)/C(=C\c2ccc(O)c([N+](=O)[O-])c2)SCc2ccc(Br)cc2)cc1
GI50 (K562): 10 µM | GI50 (DU-145): 10 µM

COc1ccc(C(=O)/C(=C\c2ccc(Br)cc2)S(=O)(=O)c2ccc(F)cc2)cc1
GI50 (K562): 1 µM | GI50 (DU-145): 1 µM

O=C(/C(=C\c1ccc(O)cc1)S(=O)(=O)Cc1ccc(F)cc1)c1ccc(Br)cc1
GI50 (K562): 10 µM | GI50 (DU-145): 10 µM

O=C(/C(=C\c1ccc(O)cc1)SCc1ccc(Cl)c(Cl)c1)c1ccc(Cl)cc1
GI50 (K562): 1 µM | GI50 (DU-145): 1 µM

Cc1ccc(S(=O)(=O)/C(=C/c2cc(C)cc(C)c2)C(=O)c2ccc(Cl)cc2)cc1
GI50 (K562): 1 µM | GI50 (DU-145): 1 µM

O=C(/C(=C\c1ccc(I)cc1)Sc1ccc(Br)cc1)c1ccc(Br)cc1
GI50 (K562): 1 µM | GI50 (DU-145): 1 µM

Cc1ccc(CS/C(=C/c2ccc(O)c(O)c2O)C(=O)c2ccc(Cl)cc2)cc1
GI50 (K562): 50 µM | GI50 (DU-145): 50 µM

CN(C)c1ccc(/C=C(/SCc2ccc(Cl)cc2)C(=O)c2ccc(Cl)cc2)cc1
GI50 (K562): 10 µM | GI50 (DU-145): > 100 µM

Cc1ccc(S(=O)(=O)/C(=C/c2ccc(N(C)C)cc2)C(=O)c2ccc(Cl)cc2)cc1
GI50 (K562): > 100 µM | GI50 (DU-145): > 100 µM

CSc1ccc(/C=C(\C(=O)c2ccc(Cl)cc2)S(=O)(=O)Cc2ccc(Cl)cc2)cc1
GI50 (K562): 1 µM | GI50 (DU-145): 10 µM

O=C(/C(=C\c1ccc(O)c([N+](=O)[O-])c1)SCc1ccc(Br)cc1)C1CCNC1 (stereo not drawn)
GI50 (K562): > 100 µM | GI50 (DU-145): > 100 µM

CN(C)c1ccc(/C=C(/SCc2ccc(F)cc2)C(=O)c2ccc(C(=O)O)cc2)cc1
GI50 (K562): 10 µM | GI50 (DU-145): 10 µM

Cc1ccc(C)c(/C=C(\C(=O)c2ccc(Br)cc2)S(=O)(=O)Cc2ccc(F)cc2)c1
GI50 (K562): 1 µM | GI50 (DU-145): 1 µM

CCOc1ccc(/C=C(\C(=O)c2ccc(Br)cc2)S(=O)(=O)c2ccc(Br)cc2)c(OCC)c1
GI50 (K562): 1 µM | GI50 (DU-145): 10 µM

CN(C)c1ccc(/C=C(/SCc2ccc(Br)cc2)C(=O)c2ccc(C(=O)O)cc2)cc1
GI50 (K562): 50 µM | GI50 (DU-145): 50 µM

O=C(/C(=C\c1ccc(OCc2ccccc2)cc1)S(=O)(=O)Cc1ccc(Cl)cc1)c1ccc(Cl)cc1
GI50 (K562): 1 µM | GI50 (DU-145): 1 µM

O=C(/C(=C\c1ccc(Cl)cc1Cl)S(=O)(=O)c1ccc(Br)cc1)c1ccc(Br)cc1
GI50 (K562): 1 µM | GI50 (DU-145): 10 µM

Cc1ccsc1/C=C(/SCc1ccccc1F)C(=O)c1ccc(Cl)cc1
GI50 (K562): 50 µM | GI50 (DU-145): 50 µM

O=C(/C(=C\c1ccccc1OCc1ccccc1)S(=O)(=O)Cc1ccc(Cl)cc1)c1ccc(Br)cc1
GI50 (K562): 1 µM | GI50 (DU-145): 10 µM

COc1ccc(/C=C(/Sc2ccc(Br)cc2)C(=O)c2ccc(Br)cc2)cc1
GI50 (K562): 1 µM | GI50 (DU-145): 25 µM

COc1ccc(/C=C(/SCc2ccc(Cl)cc2)C(=O)c2ccc(C(=O)O)cc2)cc1
GI50 (K562): 10 µM | GI50 (DU-145): 10 µM

Cc1ccc(S/C(=C/c2ccc(Oc3ccccc3)cc2)C(=O)c2ccc(Br)cc2)cc1
GI50 (K562): > 100 µM | GI50 (DU-145): 1 µM

O=C(/C(=C\c1ccc(F)cc1F)S(=O)(=O)c1ccc(Cl)cc1)c1ccc(Br)cc1
GI50 (K562): 25 µM | GI50 (DU-145): 25 µM

CSc1ccc(/C=C(\C(=O)c2ccc(Br)cc2)S(=O)(=O)c2ccc(C)cc2)cc1
GI50 (K562): 1 µM | GI50 (DU-145): 1 µM

CN(C)c1ccc(/C=C(/Sc2ccc(Br)cc2)C(=O)c2ccc(Cl)cc2)cc1
GI50 (K562): > 100 µM | GI50 (DU-145): > 100 µM

CN(C)c1ccc(/C=C(/SCc2ccc(F)cc2)C(=O)c2ccc(Br)cc2)cc1
GI50 (K562): 1 µM | GI50 (DU-145): 50 µM

Cc1ccc(CS/C(=C/c2ccc(C)s2)C(=O)c2ccc(Cl)cc2)cc1
GI50 (K562): 50 µM | GI50 (DU-145): 50 µM

COc1ccc(S/C(=C/c2ccccc2OCc2ccccc2)C(=O)c2ccc(Cl)cc2)cc1
GI50 (K562): 1 µM | GI50 (DU-145): 1 µM

CC(=O)c1ccc(/C=C(/Sc2ccc(C)cc2)C(=O)c2ccc(Br)cc2)cc1
GI50 (K562): 50 µM | GI50 (DU-145): 50 µM

O=C(/C(=C\c1ccc(OCc2ccccc2)cc1)SCc1ccc(Cl)cc1)c1ccc(Cl)cc1
GI50 (K562): 10 µM | GI50 (DU-145): 1 µM

O=C(O)c1cc(/C=C(/Sc2ccc(Br)cc2)C(=O)c2c(F)c(F)c(F)c(F)c2F)ccc1O
GI50 (K562): 25 µM | GI50 (DU-145): 25 µM

COc1cc(OC)c(C=C(C(=O)c2ccc(Cl)cc2)S(=O)(=O)Cc2ccccc2Cl)c(OC)c1
GI50 (K562): 25 µM | GI50 (DU-145): > 100 µM

COc1ccc(/C=C(\C(=O)c2ccc(Cl)cc2)S(=O)(=O)c2ccc(Br)cc2)cc1O
GI50 (K562): 10 µM | GI50 (DU-145): 10 µM

CCOc1ccc(/C=C(/Sc2ccc(C)cc2)C(=O)c2ccc(Cl)cc2)cc1OC
GI50 (K562): 10 µM | GI50 (DU-145): 25 µM

O=C(/C(=C\c1ccccc1OCc1ccccc1)SCc1ccc(Cl)c(Cl)c1)c1ccc(Cl)cc1
GI50 (K562): 10 µM | GI50 (DU-145): 10 µM

O=C(/C(=C\c1ccc(O)c([N+](=O)[O-])c1)SCc1ccc(Br)cc1)c1ccc(O)cc1O
GI50 (K562): 50 µM | GI50 (DU-145): > 100 µM

Cc1ccc(CS/C(=C/c2c[nH]c3ccc(Br)cc23)C(=O)c2ccc(Cl)cc2)cc1
GI50 (K562): 1 µM | GI50 (DU-145): 1 µM

COc1ccc(C(=O)/C(=C\c2ccc(Br)cc2)Sc2ccc(F)cc2)cc1
GI50 (K562): > 100 µM | GI50 (DU-145): > 100 µM

COc1cc(OC)c(/C=C(/SCc2ccc(Cl)cc2)C(=O)c2ccc(Br)cc2)c(OC)c1
GI50 (K562): 10 µM | GI50 (DU-145): 1 µM

O=C(/C(=C\c1ccccc1OCc1ccccc1)Sc1ccc(F)cc1)c1ccc(Cl)cc1
GI50 (K562): 1 µM | GI50 (DU-145): 1 µM

O=C(/C(=C\c1ccc(O)c([N+](=O)[O-])c1)SCc1ccc(Br)cc1)c1ccc(Cl)cc1Cl
GI50 (K562): 1 µM | GI50 (DU-145): 10 µM

Cc1ccsc1/C=C(/SCc1ccc(Cl)cc1Cl)C(=O)c1ccc(Cl)cc1
GI50 (K562): 50 µM | GI50 (DU-145): 10 µM

Cc1ccc(S(=O)(=O)/C(=C/c2ccc(Br)cc2)C(=O)c2ccc(Br)cc2)cc1
GI50 (K562): 4 µM | GI50 (DU-145): 10 µM

Cc1ccc(S/C(=C/c2c[nH]c3ccc(Br)cc23)C(=O)c2ccc(Cl)cc2)cc1
GI50 (K562): 1 µM | GI50 (DU-145): 1 µM

O=C(/C(=C\c1ccccc1F)S(=O)(=O)c1ccc(Br)cc1)c1ccc(Cl)cc1
GI50 (K562): 25 µM | GI50 (DU-145): 25 µM

COc1ccc(/C=C(\C(=O)c2ccc(Cl)cc2)S(=O)(=O)Cc2ccc(Cl)cc2)c(OC)c1OC
GI50 (K562): 1 µM | GI50 (DU-145): 10 µM

Cc1ccc(S(=O)(=O)/C(=C/c2ccc(C)s2)C(=O)c2ccc(Cl)cc2)cc1
GI50 (K562): 25 µM | GI50 (DU-145): 50 µM

COc1cc(OC)c(/C=C(\C(=O)c2ccc(Br)cc2)S(=O)(=O)Cc2ccc(Cl)cc2)c(OC)c1
GI50 (K562): 25 µM | GI50 (DU-145): 25 µM

COc1ccccc1/C=C(/SCc1ccc(Cl)cc1)C(=O)c1ccc([N+](=O)[O-])cc1
GI50 (K562): 1 µM | GI50 (DU-145): 10 µM

O=C(O)c1ccc(C(=O)/C(=C\c2ccc(Br)c([N+](=O)[O-])c2)SCc2ccccc2Cl)cc1
GI50 (K562): 1 µM | GI50 (DU-145): 1 µM

Cc1ccc(S(=O)(=O)/C(=C/c2c(F)c(F)c(F)c(F)c2F)C(=O)c2ccc(Cl)cc2)cc1
GI50 (K562): 50 µM | GI50 (DU-145): > 100 µM

Cc1ccc(C)c(/C=C(\C(=O)c2ccc(Cl)cc2)S(=O)(=O)c2ccc(Br)cc2)c1
GI50 (K562): 1 µM | GI50 (DU-145): 1 µM

Cc1ccc(S/C(=C/c2c(O)cc(O)cc2O)C(=O)c2ccc(Cl)cc2)cc1
GI50 (K562): > 100 µM | GI50 (DU-145): > 100 µM

COc1ccccc1/C=C(/SCc1ccc(F)cc1)C(=O)c1ccc(Cl)cc1
GI50 (K562): 1 µM | GI50 (DU-145): 10 µM

O=C(/C(=C\c1ccc([N+](=O)[O-])c(O)c1)SCc1ccc(Br)cc1)c1cc(Cl)ccc1O
GI50 (K562): 10 µM | GI50 (DU-145): 10 µM

O=C(/C(=C\c1ccc([N+](=O)[O-])c(O)c1)SCc1ccc(Br)cc1)C1CCNC1 (stereo not drawn)
GI50 (K562): > 100 µM | GI50 (DU-145): > 100 µM

Cc1ccc(S/C(=C/c2cc([N+](=O)[O-])ccc2F)C(=O)c2ccc(Cl)cc2)cc1
GI50 (K562): 1 µM | GI50 (DU-145): 10 µM

O=C(/C(=C\c1c(O)cc(O)cc1O)SCc1ccc(Cl)c(Cl)c1)c1ccc(Cl)cc1
GI50 (K562): 25 µM | GI50 (DU-145): 25 µM

Cc1ccsc1/C=C(\C(=O)c1ccc([N+](=O)[O-])cc1)S(=O)(=O)Cc1ccc(Cl)cc1
GI50 (K562): 1 µM | GI50 (DU-145): 1 µM

O=C(/C(=C\c1ccc(O)cc1O)S(=O)(=O)c1ccccc1Br)c1ccc(Br)cc1
GI50 (K562): 50 µM | GI50 (DU-145): > 100 µM

O=C(/C(=C\c1ccc(Br)cc1)SCc1ccc(Cl)cc1)c1ccc(Br)cc1
GI50 (K562): 1 µM | GI50 (DU-145): 1 µM

COc1ccccc1/C=C(\C(=O)c1ccc([N+](=O)[O-])cc1)S(=O)(=O)Cc1ccc(Cl)cc1
GI50 (K562): 10 µM | GI50 (DU-145): 10 µM

O=C(/C(=C\c1ccc(F)c([N+](=O)[O-])c1)SCc1ccc(Br)cc1)c1ccc(C(F)(F)F)cc1
GI50 (K562): 1 µM

COc1ccc(/C=C(/SCc2ccc(Cl)cc2)C(=O)c2ccc(Cl)cc2)cc1O
GI50 (K562): 1 µM

O=C(/C(=C\c1ccc(F)cc1)Sc1ccc(Br)cc1)c1ccc(Br)cc1
GI50 (K562): 1 µM

COc1cccc(OC)c1/C=C(\C(=O)c1ccc(Br)cc1)S(=O)(=O)c1ccc(Br)cc1
GI50 (DU-145): 10 µM

O=C(/C(=C\c1ccc(F)c([N+](=O)[O-])c1)Sc1ccc(Cl)cc1)c1ccc(Cl)cc1
GI50 (K562): 10 µM

Reference: ChEMBL document CHEMBL1240409, “Design, synthesis and evaluation of (E)-alpha-benzylthio chalcones as novel inhibitors of BCR-ABL kinase” (Bioorg Med Chem, 2010)
